The text below walks through data of ChEMBL document CHEMBL4808239, “Challenges of short substrate analogues as SARS-CoV-2 main protease inhibitors” (Bioorg Med Chem Lett, 2021).

Active and inactive are the calls of the source. The calls are words filed in the database; no cut-off is given here. Starred links: 1 amine or outer side, 2 acyl side, 3 side chain; linkers in the order of their positions; H or OH if unused. Non-standard residues stand in square brackets, D forms with d. Residues, ends and D or L forms follow the SMILES beside them. X1 = N#Cc1cc(C[C@H](N[*:1])C(=O)[*:2])ccn1; Tle = CC(C)(C)[C@H](N)C(=O)O; Thz = O=C(O)[C@@H]1CSCN1; Abu = CC[C@H](N)C(=O)O

The first assay deals with Replicase polyprotein 1ab (Severe acute respiratory syndrome coronavirus 2, UniProt P0DTD1). Kind of assay: Inhibition of SARS CoV-2 main protease using DABCYL-KTSAVLQ1SGFRKM-E(EDANS)-NH2 as substrate by FRET based assay.
One may read the IC50 as the concentration at which inhibition is half-maximal. Regarding `CC(C)C[C@@H]1NC(=O)[C@H](C(C)C)NC(=O)[C@@H]2CSC(=N2)c2cc(ccn2)C[C@@H](C(N)=O)NC(=O)[C@H](CO)NC(=O)[C@H](CCC(N)=O)NC1=O`, the IC50 is more than 100 µM.

Take `CC[C@H](NC(C)=O)C(=O)N[C@H](C(=O)N[C@@H](CC(C)C)C(=O)N[C@@H](CCC(N)=O)C(N)=O)C(C)(C)C` (Ac-[Abu][Tle]LQ-NH2): the IC50 is more than 100 µM.

On to `CC(C)C[C@@H]1NC(=O)[C@H](C(C)C)NC(=O)[C@H](C)NC(=O)[C@H](C)NC(=O)[C@@H]2CSC(=N2)c2cc(ccn2)C[C@@H](C(N)=O)NC(=O)[C@H](C)NC(=O)[C@H](CC(N)=O)NC1=O`, for which the IC50 was more than 100 µM.

In turn, `CC(C)C[C@@H]1NC(=O)[C@H](C(C)C)NC(=O)[C@H](C(C)C)NC(=O)[C@@H]2CSC(=N2)c2cc(ccn2)C[C@@H](C(N)=O)NC(=O)[C@H](CCC(=O)O)NC1=O` registered an IC50 of more than 100 µM.

Turning to `CC(C)C[C@@H]1NC(=O)[C@H](CCCNC(=N)N)NC(=O)[C@H](C)NC(=O)[C@@H]2CSC(=N2)c2cc(ccn2)C[C@@H](C(N)=O)NC(=O)[C@H](CCC(=O)O)NC1=O`, the IC50 was more than 100 µM.

Turning to `CC(C)C[C@H](NC(=O)[C@@H](NC(=O)[C@H](C)NC(=O)[C@H](C)NC(=O)[C@@H]1CSCN1)C(C)C)C(=O)N[C@@H](CCC(N)=O)C(=O)N[C@@H](C)C(=O)N[C@@H](Cc1ccnc(C#N)c1)C(N)=O` (H-[Thz]AAVLQA[X1]-NH2), the IC50 was more than 100 µM.

The target in the next assay is Replicase polyprotein 1ab (Severe acute respiratory syndrome coronavirus 2) (UniProt P0DTD1). Kind of assay: Binding affinity to SARS CoV-2 15N/2H-labeled main protease assessed as chemical pertubations at 100 uM by 15HSQC-NMR spectrum analysis. An outline of the steps: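 Wild-type main protease, ¹⁵N/²H-labelled, expressed with His6 tag, Ni-NTA purified and tag-cleaved. [¹⁵N,¹H]-HSQC spectra recorded at 25 °C (600/800 MHz) with and without compound and overlaid to look for chemical shift changes.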
For `CC(C)C[C@@H]1NC(=O)[C@H](C(C)C)NC(=O)[C@H](C)NC(=O)[C@H](C)NC(=O)[C@@H]2CSC(=N2)c2cc(ccn2)C[C@@H](C(N)=O)NC(=O)[C@H](C)NC(=O)[C@H](CCC(N)=O)NC1=O`, the result was inactive.

Take `CC(C)C[C@@H]1NC(=O)[C@H](C(C)C)NC(=O)[C@H](C(C)C)NC(=O)[C@@H]2CSC(=N2)c2cc(ccn2)C[C@@H](C(N)=O)NC(=O)[C@H](CCC(N)=O)NC1=O`: the outcome was inactive.
